Data on twelve compounds can be found in ChEMBL document CHEMBL1821678, “Synthesis and bio-activity evaluation of tetraphenyl(phenylamino) methylene bisphosphonates as antioxidant agents and as potent inhibitors of osteoclasts in vitro” (Eur J Med Chem, 2011).

For orientation: IC50 means the concentration that inhibits the measured activity by half.

Assay [1] deals with Radical scavenging activity. The assay can be described thus: Antioxidant activity assessed as DPPH free radical scavenging activity after 30 mins. In kind it is functional. In outline: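 DPPH (85 μM) added to medium containing a range of test concentrations; incubated 30 min at room temperature; decrease in absorbance read at 518 nm. Ascorbic acid served as reference for maximal decrease. Activity expressed as % inhibition of DPPH absorbance relative to standard; IC50 derived.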
On the technique in general: DPPH is a stable violet radical that fades when it is reduced.

The subject of assay [2] is Osteoclast. The assay can be described thus: In-vitro antibone resorptive activity Sprague-Dawley rat pup long bone osteoclasts assessed as compound concentration causing inhibition of bone resorption after 24 hrs by MTT assay. In kind it is functional. Put shortly: (§1)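 Osteoclasts scraped from long bones of 1–2-day-old Sprague–Dawley rat pups into Hepes-buffered DMEM with 7–10% heat-inactivated FCS; attached 30 min to bovine cortical bone slices, unattached cells rinsed off. Treated at 10, 50, 100 and 250 μM, 37 °C, 5% CO2; harvested at 24, 48, 72 h; MTT viability read at 492 nm, triplicates; inhibitory ratio reported. Alendronate reference.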
In general terms: Tetrazolium assays rely on reduction of a dye to a coloured formazan, in cell work by metabolically active cells.

Assay [3] has as its system Osteoclast. The assay can be described thus: In-vitro antibone resorptive activity Sprague-Dawley rat pup long bone osteoclasts assessed as compound concentration causing inhibition of bone resorption after 48 hrs by MTT assay. In kind it is functional. In outline:
as §1

Assay [4] has as its system Osteoclast. The assay can be described thus: In-vitro antibone resorptive activity Sprague-Dawley rat pup long bone osteoclasts assessed as compound concentration causing inhibition of bone resorption after 72 hrs by MTT assay. In kind it is functional. Put shortly: as §1
Assay [5] in a line: Antioxidant activity assessed as potassium ferricyanide ion reducing power after 20 mins by spectrophotometry. In kind it is functional. Put shortly: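 Compounds (50–100 μM) mixed with phosphate buffer (0.2 M, pH 6.6) and 1% potassium ferricyanide, 50 °C for 20 min; 10% TCA added, centrifuged; upper layer diluted with water plus 0.1% ferric chloride; absorbance at 700 nm, higher absorbance = greater reducing power. Vitamin C standard.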

Another assay deals with Liver. The assay can be described thus: Antioxidant activity in rat liver cells assessed as inhibition of Fe(2+)-asocrbate complex system-induced lipid peroxidation by TBARS assay. In kind it is functional, cell-based. In outline:
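Lipid peroxidation in rat liver cells induced by Fe2+–ascorbate complex; measured as thiobarbituric acid reacting substances (TBARS). Vitamin C standard; IC50 derived.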

Converted amounts (≈) assume the structure as drawn.

Take `O=[N+]([O-])c1cc(NC(P(=O)(Oc2ccccc2)Oc2ccccc2)P(=O)(Oc2ccccc2)Oc2ccccc2)ccc1F`: the IC50 in assay [1] came out at 30.1 µg/mL (≈ 47.4 µM); in assay [5], 2.27 µg/mL (≈ 3.58 µM); in the assay with Liver, 78.5 µg/mL (≈ 124 µM). Moreover, the “Concentration causing inhibition of bone resorption” value (“Concentration causing inhibition” below) in the assay with Osteoclast [2] amounted to 31.2 µM; in the assay with Osteoclast [3], 19.1 µM. Also, the inhibitory concentration in the assay with Osteoclast [4] worked out at 8.1 µM.
`COc1ccc(NC(P(=O)(Oc2ccccc2)Oc2ccccc2)P(=O)(Oc2ccccc2)Oc2ccccc2)cc1`: the IC50 in assay [1] stood at 40.7 µg/mL (≈ 67.7 µM); in assay [5] it was 2.73 µg/mL (≈ 4.54 µM); in the assay on Liver, 89.8 µg/mL (≈ 149 µM). The “Concentration causing inhibition” value was 138.7 µM with Osteoclast [2] and 102.6 µM with Osteoclast [3]. In the assay on Osteoclast [4], the inhibitory concentration was determined as 67.7 µM.
For `O=P(Oc1ccccc1)(Oc1ccccc1)C(Nc1ccc(Cl)cc1)P(=O)(Oc1ccccc1)Oc1ccccc1`, the figures for the IC50 (in assay [1]; in assay [5]; in the assay on Liver) were 41.5 µg/mL (≈ 68.5 µM), 2.71 µg/mL (≈ 4.47 µM) and 87.5 µg/mL (≈ 144 µM), respectively. Further, the results for the “Concentration causing inhibition” value with Osteoclast [2] and with Osteoclast [3] were 191.4 µM and 140.3 µM, respectively. Besides, the inhibitory concentration with Osteoclast [4] turned out to be 71.8 µM.
Regarding `O=P(Oc1ccccc1)(Oc1ccccc1)C(Nc1ccc(F)cc1)P(=O)(Oc1ccccc1)Oc1ccccc1`, the IC50 came to 48.2 µg/mL (≈ 81.8 µM) in assay [1], 2.86 µg/mL (≈ 4.85 µM) in assay [5] and 86.2 µg/mL (≈ 146 µM) in the assay on Liver. The “Concentration causing inhibition” value with Osteoclast [2] is 126.1 µM; in the assay on Osteoclast [3], 89.1 µM. In addition, the inhibitory concentration with Osteoclast [4] was determined as 56.4 µM.
Regarding `O=[N+]([O-])c1cccc(NC(P(=O)(Oc2ccccc2)Oc2ccccc2)P(=O)(Oc2ccccc2)Oc2ccccc2)c1`, the IC50 in assay [1] came to 39.6 µg/mL (≈ 64.2 µM); in assay [5] it was 2.09 µg/mL (≈ 3.39 µM); in the assay on Liver it was 85.7 µg/mL (≈ 139 µM). Besides, the “Concentration causing inhibition” value in the assay on Osteoclast [2] is 49.6 µM; in the assay with Osteoclast [3] it was 28.8 µM. In addition, the inhibitory concentration in the assay with Osteoclast [4] was 14.6 µM.
In the case of `O=P(Oc1ccccc1)(Oc1ccccc1)C(Nc1ccc(F)c(Cl)c1)P(=O)(Oc1ccccc1)Oc1ccccc1`, the results for the concentration for half-maximal inhibition (IC50) (in assay [1]; in assay [5]; with Liver) were 32.9 µg/mL (≈ 52.7 µM), 2.14 µg/mL (≈ 3.43 µM) and 80.6 µg/mL (≈ 129 µM), respectively. The figures for the “Concentration causing inhibition” value in the assay on Osteoclast [2] and in the assay with Osteoclast [3] were 32.7 µM and 21.6 µM, respectively. Further, the inhibitory concentration in the assay on Osteoclast [4] worked out at 10.4 µM.
As for `Cc1ncc(NC(P(=O)(Oc2ccccc2)Oc2ccccc2)P(=O)(Oc2ccccc2)Oc2ccccc2)s1`, the IC50 in assay [1] was 58.4 µg/mL (≈ 98.6 µM); in assay [5] it was 3.01 µg/mL (≈ 5.08 µM); in the assay with Liver, 75.2 µg/mL (≈ 127 µM). The “Concentration causing inhibition” value in the assay with Osteoclast [2] stood at 88.4 µM; in the assay with Osteoclast [3], 64.2 µM. In the assay on Osteoclast [4], the inhibitory concentration was found to be 48.8 µM.
For the compound `O=[N+]([O-])c1ncc(NC(P(=O)(Oc2ccccc2)Oc2ccccc2)P(=O)(Oc2ccccc2)Oc2ccccc2)s1`, the values for the IC50 (in assay [1]; in assay [5]; with Liver) were 48.6 µg/mL (≈ 77.9 µM), 3.54 µg/mL (≈ 5.68 µM) and 97.9 µg/mL (≈ 157 µM), respectively. The “Concentration causing inhibition” value in the assay with Osteoclast [2] worked out at 106.6 µM; in the assay with Osteoclast [3], 87.7 µM. Moreover, the inhibitory concentration in the assay on Osteoclast [4] was 51.6 µM.
On to `O=P(Oc1ccccc1)(Oc1ccccc1)C(Nc1cccc2ncsc12)P(=O)(Oc1ccccc1)Oc1ccccc1`, for which the results for the IC50 (in assay [1]; in assay [5]; in the assay with Liver) were 47.9 µg/mL (≈ 76.2 µM), 2.44 µg/mL (≈ 3.88 µM) and 84.9 µg/mL (≈ 135 µM), respectively. Moreover, the “Concentration causing inhibition” value with Osteoclast [2] was 125.9 µM; in the assay on Osteoclast [3], 95.9 µM. In the assay with Osteoclast [4], the inhibitory concentration is 54.5 µM.
`NCCCC(O)(P(=O)(O)O)P(=O)(O)O` [ALENDRONIC ACID]: the results for the INH with Osteoclast [2] and in the assay with Osteoclast [3] were 52.7 µM and 29.6 µM, respectively. Moreover, in the assay on Osteoclast [4], the inhibitory concentration is 20.4 µM.
For `O=C1O[C@H]([C@@H](O)CO)C(O)=C1O` [ASCORBIC ACID], the IC50 in assay [1] was 32.2 µg/mL (≈ 183 µM); in assay [5], 2.51 µg/mL (≈ 14.3 µM); with Liver it was 75.2 µg/mL (≈ 427 µM).
As to `O=P(Oc1ccccc1)(Oc1ccccc1)C(Nc1ccccc1)P(=O)(Oc1ccccc1)Oc1ccccc1` [TETRAPHENYL(PHENYLAMINO)METHYLENE DIPHOSPHONATE], the IC50 in assay [1] was found to be 80.6 µg/mL (≈ 141 µM); in assay [5] it was 3.12 µg/mL (≈ 5.46 µM); in the assay on Liver it was 96 µg/mL (≈ 168 µM). The entries for the “Concentration causing inhibition” value with Osteoclast [2] and in the assay with Osteoclast [3] were 201.6 µM and 168.2 µM, respectively. In the assay with Osteoclast [4], the inhibitory concentration stood at 104.4 µM.
